Measured values taken from paper PMC9302689 (British Journal of Clinical Pharmacology, 2022).
Marks after values point to notes of the source that are not given here.

How the values were obtained:
hERG channel = hERG channel (Homo sapiens, UniProt Q12809); assay: In vitro hERG channel testing; assay type: biochemical
SERT = SERT (Homo sapiens, UniProt P31645); assay: In vitro binding affinity, SERT; conditions: read-out: Ki, SERT; preclinical in vitro panel
rats = assay: Preclinical multiple dose toxicology study in rats; assay type: in vivo
healthy male subjects [1] = assay: Serum neuro-endocrine hormones; assay type: in vivo, human; conditions: for Cortisol (ng/ml), LSM CFB / Cortisol (ng/ml), estimate of difference compared to placebo / Prolactin (ng/ml), LSM CFB / Prolactin (ng/ml), estimate of difference compared to placebo: 2 hours post-dose, serum
Summary of the method: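 Serum was sampled pre-dose and at 0.25–36 h after a single dose or placebo in healthy men. Cortisol was measured by validated LC–MS/MS (LLOQ 2.00 ng/mL) and prolactin by time-resolved fluoroimmunoassay (LLOQ 0.260 ng/mL). Values were ln-transformed and analysed by MMRM using the 2-h post-dose data, with baseline as covariate and pooled placebo as reference, then back-transformed.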

healthy male subjects [2] = assay: NeuroCart smooth pursuit; assay type: in vivo, human; conditions: 12-hour post-dose period
Summary of the method: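 This used the same head-fixed screen set-up as the saccade test. Subjects tracked a dot moving continuously at 0.3–1.1 Hz in 0.1 Hz steps, twice pre-dose and at 0.5–10 h after a single dose or placebo. Change from baseline over 12 h was analysed by MMRM against pooled placebo, with baseline as covariate.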

healthy male subjects [3] = assay: VAS Bowdle; assay type: in vivo, human; conditions: 12-hour post-dose period
Summary of the method: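 Psychedelic effects were rated on 13 lines scored from 0 (not at all) to 100 mm (extremely), twice pre-dose and at 0.5–10 h post-dose. Change from baseline over 12 h was analysed by MMRM with baseline as covariate. The 3 mg dose group, not placebo, served as the reference.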

dogs = assay: Preclinical multiple dose toxicology study in dogs; assay type: in vivo
healthy male subjects [4] = assay: ECG, QTcF interval; assay type: in vivo, human
Summary of the method: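 Randomized, double-blind, placebo-controlled single ascending dose study in healthy men, dosed 3–200 mg after an overnight fast. 12-lead ECGs were recorded in triplicate, 1 min apart, after 5 min rest in the semi-recumbent position, at scheduled times. QTc and other intervals were derived automatically from the digital ECGs by the Marquette 12SL algorithm.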

Sequence of hERG channel (Q12809 whole entry): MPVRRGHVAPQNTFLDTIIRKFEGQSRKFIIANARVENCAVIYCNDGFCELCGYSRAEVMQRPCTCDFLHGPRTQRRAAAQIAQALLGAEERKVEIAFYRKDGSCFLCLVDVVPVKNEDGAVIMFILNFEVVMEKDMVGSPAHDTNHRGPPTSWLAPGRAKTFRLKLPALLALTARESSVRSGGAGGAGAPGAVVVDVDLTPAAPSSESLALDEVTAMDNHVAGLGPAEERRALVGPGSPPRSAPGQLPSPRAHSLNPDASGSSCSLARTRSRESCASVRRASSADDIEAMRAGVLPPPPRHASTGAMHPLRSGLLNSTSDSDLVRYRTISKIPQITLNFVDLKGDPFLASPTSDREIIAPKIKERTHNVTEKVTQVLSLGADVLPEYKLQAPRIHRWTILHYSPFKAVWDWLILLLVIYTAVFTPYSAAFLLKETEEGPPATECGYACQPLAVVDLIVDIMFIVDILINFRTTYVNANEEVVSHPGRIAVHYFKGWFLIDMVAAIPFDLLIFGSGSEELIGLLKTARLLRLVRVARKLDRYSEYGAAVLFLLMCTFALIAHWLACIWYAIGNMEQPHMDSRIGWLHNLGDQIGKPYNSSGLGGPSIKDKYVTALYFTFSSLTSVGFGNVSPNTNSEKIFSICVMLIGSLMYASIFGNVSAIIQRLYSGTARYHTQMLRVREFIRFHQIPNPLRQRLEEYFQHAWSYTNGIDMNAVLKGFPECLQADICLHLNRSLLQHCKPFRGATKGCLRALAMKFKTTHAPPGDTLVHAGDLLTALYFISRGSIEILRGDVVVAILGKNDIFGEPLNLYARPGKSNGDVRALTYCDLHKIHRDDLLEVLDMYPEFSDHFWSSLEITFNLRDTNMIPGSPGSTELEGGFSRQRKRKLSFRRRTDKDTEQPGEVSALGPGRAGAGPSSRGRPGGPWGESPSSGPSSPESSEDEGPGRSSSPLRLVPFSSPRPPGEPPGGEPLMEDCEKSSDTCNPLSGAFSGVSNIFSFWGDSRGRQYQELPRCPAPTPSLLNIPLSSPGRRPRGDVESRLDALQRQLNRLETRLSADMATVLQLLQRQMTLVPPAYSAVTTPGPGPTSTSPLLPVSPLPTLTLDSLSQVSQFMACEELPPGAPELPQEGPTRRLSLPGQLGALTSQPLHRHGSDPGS
Sequence of SERT (P31645 whole entry, species assumed): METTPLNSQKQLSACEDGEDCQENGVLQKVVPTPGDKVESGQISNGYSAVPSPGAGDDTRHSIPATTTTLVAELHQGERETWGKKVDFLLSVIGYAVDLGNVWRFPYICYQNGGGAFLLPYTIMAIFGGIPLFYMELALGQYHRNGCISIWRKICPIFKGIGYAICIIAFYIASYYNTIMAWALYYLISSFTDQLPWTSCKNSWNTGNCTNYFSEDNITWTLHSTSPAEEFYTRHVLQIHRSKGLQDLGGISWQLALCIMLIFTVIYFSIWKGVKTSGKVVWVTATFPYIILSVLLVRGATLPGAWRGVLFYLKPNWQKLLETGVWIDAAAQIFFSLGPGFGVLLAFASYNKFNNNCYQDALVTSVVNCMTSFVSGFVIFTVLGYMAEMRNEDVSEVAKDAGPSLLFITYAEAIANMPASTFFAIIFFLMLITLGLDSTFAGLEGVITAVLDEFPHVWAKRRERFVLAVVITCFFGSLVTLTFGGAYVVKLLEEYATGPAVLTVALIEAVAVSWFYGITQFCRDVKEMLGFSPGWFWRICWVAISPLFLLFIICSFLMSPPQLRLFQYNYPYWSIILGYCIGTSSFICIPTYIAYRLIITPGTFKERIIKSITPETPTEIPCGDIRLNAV

SMILES: CN1CCC23CCCCC2C1Cc1ccc(C(N)=O)cc13 (stereo not drawn) [ALKS 7119, (9α, 13α)‐17‐methylmorphinan‐3‐carboxamide]
- hERG IC50 (hERG channel): 54.3488 µg/mL
- IC50 (hERG channel; read-out: hERG IC50): 191 µM
- Ki (SERT): 0.035 µM
- human equivalent dose (HED) of NOAEL (rats; rat NOAEL, body surface area extrapolation per FDA guidelines): 96 mg
- NOAEL (rats; rats, multiple dose toxicology): 10 mg/kg
- Cortisol (ng/ml), LSM CFB (healthy male subjects [1]; 3 mg single oral dose): −22.9 % change
- Cortisol (ng/ml), estimate of difference compared to placebo (healthy male subjects [1]; 3 mg single oral dose): −3.6 (−31.1, 34.9) P = .83 % change
- Prolactin (ng/ml), LSM CFB (healthy male subjects [1]; 3 mg single oral dose): −3.6 % change
- Prolactin (ng/ml), estimate of difference compared to placebo (healthy male subjects [1]; 3 mg single oral dose): −3.2 (−26.9; 28.3) P = .82 % change
- Cortisol (ng/ml), LSM CFB (healthy male subjects [1]; 10 mg single oral dose): 8.9 % change
- Cortisol (ng/ml), estimate of difference compared to placebo (healthy male subjects [1]; 10 mg single oral dose): −31.8 (−51.3; −4.5) P = .03 ^* % change
- Prolactin (ng/ml), LSM CFB (healthy male subjects [1]; 10 mg single oral dose): −15.3 % change
- Prolactin (ng/ml), estimate of difference compared to placebo (healthy male subjects [1]; 10 mg single oral dose): 10.1 (−16.9; 45.9) P = .50 % change
- Cortisol (ng/ml), LSM CFB (healthy male subjects [1]; 25 mg single oral dose): −20.8 % change
- Cortisol (ng/ml), estimate of difference compared to placebo (healthy male subjects [1]; 25 mg single oral dose): −6.2 (−32.9; 31.3) P = .71 % change
- Prolactin (ng/ml), LSM CFB (healthy male subjects [1]; 25 mg single oral dose): 8.0 % change
- Prolactin (ng/ml), estimate of difference compared to placebo (healthy male subjects [1]; 25 mg single oral dose): −13.6 (−34.8; 14.5) P = .31 % change
- Cortisol (ng/ml), LSM CFB (healthy male subjects [1]; 50 mg single oral dose): 12.7 % change
- Prolactin (ng/ml), LSM CFB (healthy male subjects [1]; 50 mg single oral dose): 66.0 % change
- Cortisol (ng/ml), LSM CFB (healthy male subjects [1]; 75 mg single oral dose): 36.5 % change
- Cortisol (ng/ml), estimate of difference compared to placebo (healthy male subjects [1]; 75 mg single oral dose): −45.5 (−61.1; −23.8) P < .01 ^* % change
- Prolactin (ng/ml), LSM CFB (healthy male subjects [1]; 75 mg single oral dose): 63.4 % change
- Prolactin (ng/ml), estimate of difference compared to placebo (healthy male subjects [1]; 75 mg single oral dose): −42.9 (−56.9; −24.3) P < .01 ^* % change
- Cortisol (ng/ml), LSM CFB (healthy male subjects [1]; 100 mg single oral dose): 70.3 % change
- Cortisol (ng/ml), estimate of difference compared to placebo (healthy male subjects [1]; 100 mg single oral dose): −56.4 (−68.8; −38.9) P < .01 ^* % change
- Prolactin (ng/ml), LSM CFB (healthy male subjects [1]; 100 mg single oral dose): 72.0 % change
- Prolactin (ng/ml), estimate of difference compared to placebo (healthy male subjects [1]; 100 mg single oral dose): −45.8 (−59.1; −28.1) P < .01 ^* % change
- Cortisol (ng/ml), LSM CFB (healthy male subjects [1]; 125 mg single oral dose): 52.6 % change
- Cortisol (ng/ml), estimate of difference compared to placebo (healthy male subjects [1]; 125 mg single oral dose): −51.3 (−65.2; −31.8) P < .01 ^* % change
- Prolactin (ng/ml), LSM CFB (healthy male subjects [1]; 125 mg single oral dose): 28.0 % change
- Prolactin (ng/ml), estimate of difference compared to placebo (healthy male subjects [1]; 125 mg single oral dose): −27.1 (−45.1; −3.3) P = .03 ^* % change
- Cortisol (ng/ml), LSM CFB (healthy male subjects [1]; 150 mg single oral dose): 84.4 % change
- Cortisol (ng/ml), estimate of difference compared to placebo (healthy male subjects [1]; 150 mg single oral dose): −59.7 (−71.2; −43.6) P < .01 ^* % change
- Prolactin (ng/ml), LSM CFB (healthy male subjects [1]; 150 mg single oral dose): 106.9 % change
- Prolactin (ng/ml), estimate of difference compared to placebo (healthy male subjects [1]; 150 mg single oral dose): −54.9 (−66.0; −40.2) P < .01 ^* % change
- Cortisol (ng/ml), LSM CFB (healthy male subjects [1]; 175 mg single oral dose): 53.6 % change
- Cortisol (ng/ml), estimate of difference compared to placebo (healthy male subjects [1]; 175 mg single oral dose): −51.6 (−65.4; −32.3) P < .01 ^* % change
- Prolactin (ng/ml), LSM CFB (healthy male subjects [1]; 175 mg single oral dose): 81.7 % change
- Prolactin (ng/ml), estimate of difference compared to placebo (healthy male subjects [1]; 175 mg single oral dose): −48.7 (−61.3; −32.0) P < .01 ^* % change
- Cortisol (ng/ml), LSM CFB (healthy male subjects [1]; 200 mg single oral dose): 64.7 % change
- Cortisol (ng/ml), estimate of difference compared to placebo (healthy male subjects [1]; 200 mg single oral dose): −54.9 (−67.8; −36.9) P < .01 ^* % change
- Prolactin (ng/ml), LSM CFB (healthy male subjects [1]; 200 mg single oral dose): 111.3 % change
- Prolactin (ng/ml), estimate of difference compared to placebo (healthy male subjects [1]; 200 mg single oral dose): −55.8 (−66.7; −41.5) P < .01 ^* % change
- Serum cortisol, increase vs placebo (estimate of difference) (healthy male subjects [1]; from dose levels ≥50 mg): 51.7 % change
- Serum prolactin, increase vs placebo (estimate of difference) (healthy male subjects [1]; from dose levels ≥50 mg): 77.9 % change
- Smooth pursuit, LSM CFB (healthy male subjects [2]; 3 mg single oral dose): −0.26%
- Smooth pursuit, LSM CFB (healthy male subjects [2]; 10 mg single oral dose): 0.06%
- Smooth pursuit, LSM CFB (healthy male subjects [2]; 25 mg single oral dose): −1.44%
- Smooth pursuit, LSM CFB (healthy male subjects [2]; 50 mg single oral dose): −0.03%
- Smooth pursuit, LSM CFB (healthy male subjects [2]; 75 mg single oral dose): −3.44%
- Smooth pursuit, LSM CFB (healthy male subjects [2]; 100 mg single oral dose): −0.49%
- Smooth pursuit, LSM CFB (healthy male subjects [2]; 125 mg single oral dose): −3.82%
- Smooth pursuit, LSM CFB (healthy male subjects [2]; 150 mg single oral dose): −1.14%
- Smooth pursuit, LSM CFB (healthy male subjects [2]; 175 mg single oral dose): −1.07%
- Smooth pursuit, LSM CFB (healthy male subjects [2]; 200 mg single oral dose): 1.24%
- VAS Bowdle “external perception”, LSM CFB (healthy male subjects [3]; 3 mg single oral dose): 0.00
- VAS Bowdle “feeling high”, LSM CFB (healthy male subjects [3]; 3 mg single oral dose): 0.00
- VAS Bowdle “internal perception”, LSM CFB (healthy male subjects [3]; 3 mg single oral dose): 0.00
- VAS Bowdle “external perception”, LSM CFB (healthy male subjects [3]; 10 mg single oral dose): 0.00
- VAS Bowdle “feeling high”, LSM CFB (healthy male subjects [3]; 10 mg single oral dose): 0.00
- VAS Bowdle “internal perception”, LSM CFB (healthy male subjects [3]; 10 mg single oral dose): 0.00
- VAS Bowdle “external perception”, LSM CFB (healthy male subjects [3]; 25 mg single oral dose): 0.00
- VAS Bowdle “feeling high”, LSM CFB (healthy male subjects [3]; 25 mg single oral dose): 0.00
- VAS Bowdle “internal perception”, LSM CFB (healthy male subjects [3]; 25 mg single oral dose): 0.00
- VAS Bowdle “external perception”, LSM CFB (healthy male subjects [3]; 50 mg single oral dose): 0.00
- VAS Bowdle “feeling high”, LSM CFB (healthy male subjects [3]; 50 mg single oral dose): 0.00
- VAS Bowdle “internal perception”, LSM CFB (healthy male subjects [3]; 50 mg single oral dose): 0.00
- VAS Bowdle “external perception”, LSM CFB (healthy male subjects [3]; 75 mg single oral dose): 0.00
- VAS Bowdle “feeling high”, LSM CFB (healthy male subjects [3]; 75 mg single oral dose): 0.00
- VAS Bowdle “internal perception”, LSM CFB (healthy male subjects [3]; 75 mg single oral dose): 0.00
- VAS Bowdle “external perception”, LSM CFB (healthy male subjects [3]; 100 mg single oral dose): 0.00
- VAS Bowdle “feeling high”, LSM CFB (healthy male subjects [3]; 100 mg single oral dose): 0.00
- VAS Bowdle “internal perception”, LSM CFB (healthy male subjects [3]; 100 mg single oral dose): 0.00
- VAS Bowdle “external perception”, LSM CFB (healthy male subjects [3]; 125 mg single oral dose): 0.00
- VAS Bowdle “feeling high”, LSM CFB (healthy male subjects [3]; 125 mg single oral dose): 0.00
- VAS Bowdle “internal perception”, LSM CFB (healthy male subjects [3]; 125 mg single oral dose): 0.00
- VAS Bowdle “external perception”, LSM CFB (healthy male subjects [3]; 150 mg single oral dose): 0.00
- VAS Bowdle “feeling high”, LSM CFB (healthy male subjects [3]; 150 mg single oral dose): 0.00
- VAS Bowdle “internal perception”, LSM CFB (healthy male subjects [3]; 150 mg single oral dose): 0.00
- VAS Bowdle “external perception”, LSM CFB (healthy male subjects [3]; 175 mg single oral dose): 0.00
- VAS Bowdle “feeling high”, LSM CFB (healthy male subjects [3]; 175 mg single oral dose): 0.00
- VAS Bowdle “internal perception”, LSM CFB (healthy male subjects [3]; 175 mg single oral dose): 0.00
- VAS Bowdle “external perception”, LSM CFB (healthy male subjects [3]; 200 mg single oral dose): 0.00
- VAS Bowdle “feeling high”, LSM CFB (healthy male subjects [3]; 200 mg single oral dose): 0.00
- VAS Bowdle “internal perception”, LSM CFB (healthy male subjects [3]; 200 mg single oral dose): 0.00
- human equivalent dose (HED) of NOAEL (dogs; dog NOAEL): 97.2 mg
- NOAEL (dogs; dogs, multiple dose toxicology): 3 mg/kg
- Subjects with QTcF increases from baseline of 30–60 ms (healthy male subjects [4]; all ALKS 7119 groups, only at 50 mg or higher, none in placebo): 8.8%
- QTcF interval increases compared to baseline (healthy male subjects [4]; doses of ≥50 mg): 30 to 60 ms
- Highest individual QTcF value (healthy male subjects [4]; subject treated with 200 mg): 475 ms
- Increase of QTcF compared to baseline at highest individual value (healthy male subjects [4]; subject treated with 200 mg): 33 ms
